{"source": "paper PMC10582678", "about": "(Clinical and Translational Science, 2023)", "test": "Safety, adverse events, single ascending dose", "format": "in vivo, human", "conditions": "for AEs / Decreased leukocyte count / Decreased neutrophil count / Increased ALT / Increased blood cholesterol / Increased blood triglycerides / Abdominal discomfort / Constipation / Decreased lymphocyte count / Dermatitis allergic / Dyspepsia / Increased AST / Increased blood bilirubin / Increased blood creatinine / Lethargy / Mouth ulceration / Oropharyngeal pain / Sinus arrythmia / Treatment discontinuation due to AEs / Upper respiratory tract infection: n (%)", "summary_of_the_method": "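Safety was monitored by vital signs, clinical laboratory tests, physical examination, 12-lead ECG, AEs and SAEs. AEs were coded with MedDRA 23.1 and graded by CTCAE 5.0. Subjects were discharged 6 days after the last dose, with a follow-up visit 8–14 days after the last dose. The safety set comprised randomized subjects who received active drug or placebo and had post-dose safety data.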", "key": {"[1]": {"conditions": "27 subjects who received SAD 100 to 800 mg"}}}
{"compound": "N#CN1C[C@H](n2nc(-c3ccc(Oc4ccc(Cl)cn4)cc3)c(C(N)=O)c2N)CCC12CC2", "note": "[SN1011, 5-amino-3-(4-((5-chloro-2-pyridinyl)oxy)phenyl)-1-((6R)-4-cyano-4-azaspiro[2.5]octan-6-yl)-1H-pyrazole-4-carboxamide]", "values": [{"measurement": "blood triglycerides increased", "setting": "[1]", "result": 18.5, "unit": "%"}, {"measurement": "neutrophil count decreased", "setting": "[1]", "result": 14.8, "unit": "%"}, {"measurement": "number of AEs", "setting": "[1]", "result": 13}, {"measurement": "subjects who experienced AEs", "setting": "[1]", "result": 33.3, "unit": "%"}, {"measurement": "white blood cell count decreased", "setting": "[1]", "result": 7.4, "unit": "%"}, {"measurement": "AEs", "setting": "SAD 100 mg, any grade", "result": 0}, {"measurement": "Decreased leukocyte count", "setting": "SAD 100 mg, any grade", "result": 0}, {"measurement": "Decreased neutrophil count", "setting": "SAD 100 mg, any grade", "result": 0}, {"measurement": "Increased ALT", "setting": "SAD 100 mg, any grade", "result": 0}, {"measurement": "Increased blood cholesterol", "setting": "SAD 100 mg, any grade", "result": 0}, {"measurement": "Increased blood triglycerides", "setting": "SAD 100 mg, any grade", "result": 0}, {"measurement": "Abdominal discomfort", "setting": "SAD 100 mg", "result": 0}, {"measurement": "Constipation", "setting": "SAD 100 mg", "result": 0}, {"measurement": "Decreased lymphocyte count", "setting": "SAD 100 mg", "result": 0}, {"measurement": "Dermatitis allergic", "setting": "SAD 100 mg", "result": 0}, {"measurement": "Dyspepsia", "setting": "SAD 100 mg", "result": 0}, {"measurement": "Increased AST", "setting": "SAD 100 mg", "result": 0}, {"measurement": "Increased blood bilirubin", "setting": "SAD 100 mg", "result": 0}, {"measurement": "Increased blood creatinine", "setting": "SAD 100 mg", "result": 0}, {"measurement": "Lethargy", "setting": "SAD 100 mg", "result": 0}, {"measurement": "Mouth ulceration", "setting": "SAD 100 mg", "result": 0}, {"measurement": "Oropharyngeal pain", "setting": "SAD 100 mg", "result": 0}, {"measurement": "Sinus arrythmia", "setting": "SAD 100 mg", "result": 0}, {"measurement": "Treatment discontinuation due to AEs", "setting": "SAD 100 mg", "result": 0}, {"measurement": "Upper respiratory tract infection", "setting": "SAD 100 mg", "result": 0}, {"measurement": "AEs", "setting": "SAD 200 mg, any grade", "result": "2 (33.3)"}, {"measurement": "Decreased leukocyte count", "setting": "SAD 200 mg, any grade", "result": 0}, {"measurement": "Decreased neutrophil count", "setting": "SAD 200 mg, any grade", "result": 0}, {"measurement": "Increased ALT", "setting": "SAD 200 mg, any grade", "result": "1 (16.7)"}, {"measurement": "Increased blood cholesterol", "setting": "SAD 200 mg, any grade", "result": "1 (16.7)"}, {"measurement": "Increased blood triglycerides", "setting": "SAD 200 mg, any grade", "result": "2 (33.3)"}, {"measurement": "Abdominal discomfort", "setting": "SAD 200 mg", "result": 0}, {"measurement": "Constipation", "setting": "SAD 200 mg", "result": 0}, {"measurement": "Decreased lymphocyte count", "setting": "SAD 200 mg", "result": 0}, {"measurement": "Dermatitis allergic", "setting": "SAD 200 mg", "result": 0}, {"measurement": "Dyspepsia", "setting": "SAD 200 mg", "result": 0}, {"measurement": "Increased AST", "setting": "SAD 200 mg", "result": 0}, {"measurement": "Increased blood bilirubin", "setting": "SAD 200 mg", "result": 0}, {"measurement": "Increased blood creatinine", "setting": "SAD 200 mg", "result": 0}, {"measurement": "Lethargy", "setting": "SAD 200 mg", "result": 0}, {"measurement": "Mouth ulceration", "setting": "SAD 200 mg", "result": 0}, {"measurement": "Oropharyngeal pain", "setting": "SAD 200 mg", "result": 0}, {"measurement": "Sinus arrythmia", "setting": "SAD 200 mg", "result": 0}, {"measurement": "Treatment discontinuation due to AEs", "setting": "SAD 200 mg", "result": 0}, {"measurement": "Upper respiratory tract infection", "setting": "SAD 200 mg", "result": 0}, {"measurement": "AEs", "setting": "SAD 400 mg, any grade", "result": "2 (33.3)"}, {"measurement": "Decreased leukocyte count", "setting": "SAD 400 mg, any grade", "result": 0}, {"measurement": "Decreased neutrophil count", "setting": "SAD 400 mg, any grade", "result": 0}, {"measurement": "Increased ALT", "setting": "SAD 400 mg, any grade", "result": 0}, {"measurement": "Increased blood cholesterol", "setting": "SAD 400 mg, any grade", "result": 0}, {"measurement": "Increased blood triglycerides", "setting": "SAD 400 mg, any grade", "result": "2 (33.3)"}, {"measurement": "Abdominal discomfort", "setting": "SAD 400 mg", "result": 0}, {"measurement": "Constipation", "setting": "SAD 400 mg", "result": 0}, {"measurement": "Decreased lymphocyte count", "setting": "SAD 400 mg", "result": 0}, {"measurement": "Dermatitis allergic", "setting": "SAD 400 mg", "result": 0}, {"measurement": "Dyspepsia", "setting": "SAD 400 mg", "result": 0}, {"measurement": "Increased AST", "setting": "SAD 400 mg", "result": 0}, {"measurement": "Increased blood bilirubin", "setting": "SAD 400 mg", "result": 0}, {"measurement": "Increased blood creatinine", "setting": "SAD 400 mg", "result": 0}, {"measurement": "Lethargy", "setting": "SAD 400 mg", "result": 0}, {"measurement": "Mouth ulceration", "setting": "SAD 400 mg", "result": 0}, {"measurement": "Oropharyngeal pain", "setting": "SAD 400 mg", "result": 0}, {"measurement": "Sinus arrythmia", "setting": "SAD 400 mg", "result": 0}, {"measurement": "Treatment discontinuation due to AEs", "setting": "SAD 400 mg", "result": 0}, {"measurement": "Upper respiratory tract infection", "setting": "SAD 400 mg", "result": 0}, {"measurement": "AEs", "setting": "SAD 600 mg, any grade", "result": "3 (50.0)"}, {"measurement": "Decreased leukocyte count", "setting": "SAD 600 mg, any grade", "result": "1 (16.7)"}, {"measurement": "Decreased neutrophil count", "setting": "SAD 600 mg, any grade", "result": "3 (50.0)"}, {"measurement": "Increased ALT", "setting": "SAD 600 mg, any grade", "result": 0}, {"measurement": "Increased blood cholesterol", "setting": "SAD 600 mg, any grade", "result": 0}, {"measurement": "Increased blood triglycerides", "setting": "SAD 600 mg, any grade", "result": 0}, {"measurement": "Abdominal discomfort", "setting": "SAD 600 mg", "result": 0}, {"measurement": "Constipation", "setting": "SAD 600 mg", "result": 0}, {"measurement": "Decreased lymphocyte count", "setting": "SAD 600 mg", "result": 0}, {"measurement": "Dermatitis allergic", "setting": "SAD 600 mg", "result": 0}, {"measurement": "Dyspepsia", "setting": "SAD 600 mg", "result": 0}, {"measurement": "Increased AST", "setting": "SAD 600 mg", "result": 0}, {"measurement": "Increased blood bilirubin", "setting": "SAD 600 mg", "result": 0}, {"measurement": "Increased blood creatinine", "setting": "SAD 600 mg", "result": 0}, {"measurement": "Lethargy", "setting": "SAD 600 mg", "result": 0}, {"measurement": "Mouth ulceration", "setting": "SAD 600 mg", "result": 0}, {"measurement": "Oropharyngeal pain", "setting": "SAD 600 mg", "result": 0}, {"measurement": "Sinus arrythmia", "setting": "SAD 600 mg", "result": 0}, {"measurement": "Treatment discontinuation due to AEs", "setting": "SAD 600 mg", "result": 0}, {"measurement": "Upper respiratory tract infection", "setting": "SAD 600 mg", "result": 0}, {"measurement": "AEs", "setting": "SAD 800 mg, any grade", "result": "2 (33.3)"}, {"measurement": "Decreased leukocyte count", "setting": "SAD 800 mg, any grade", "result": "1 (16.7)"}, {"measurement": "Decreased neutrophil count", "setting": "SAD 800 mg, any grade", "result": "1 (16.7)"}, {"measurement": "Increased ALT", "setting": "SAD 800 mg, any grade", "result": 0}, {"measurement": "Increased blood cholesterol", "setting": "SAD 800 mg, any grade", "result": 0}, {"measurement": "Increased blood triglycerides", "setting": "SAD 800 mg, any grade", "result": "1 (16.7)"}, {"measurement": "Abdominal discomfort", "setting": "SAD 800 mg", "result": 0}, {"measurement": "Constipation", "setting": "SAD 800 mg", "result": 0}, {"measurement": "Decreased lymphocyte count", "setting": "SAD 800 mg", "result": 0}, {"measurement": "Dermatitis allergic", "setting": "SAD 800 mg", "result": 0}, {"measurement": "Dyspepsia", "setting": "SAD 800 mg", "result": 0}, {"measurement": "Increased AST", "setting": "SAD 800 mg", "result": 0}, {"measurement": "Increased blood bilirubin", "setting": "SAD 800 mg", "result": 0}, {"measurement": "Increased blood creatinine", "setting": "SAD 800 mg", "result": 0}, {"measurement": "Lethargy", "setting": "SAD 800 mg", "result": 0}, {"measurement": "Mouth ulceration", "setting": "SAD 800 mg", "result": 0}, {"measurement": "Oropharyngeal pain", "setting": "SAD 800 mg", "result": 0}, {"measurement": "Sinus arrythmia", "setting": "SAD 800 mg", "result": 0}, {"measurement": "Treatment discontinuation due to AEs", "setting": "SAD 800 mg", "result": 0}, {"measurement": "Upper respiratory tract infection", "setting": "SAD 800 mg", "result": 0}, {"measurement": "Abdominal discomfort", "setting": "SAD All SN1011, N = 27", "result": 0}, {"measurement": "Constipation", "setting": "SAD All SN1011, N = 27", "result": 0}, {"measurement": "Decreased leukocyte count", "setting": "SAD All SN1011, N = 27", "result": "2 (7.4)"}, {"measurement": "Decreased lymphocyte count", "setting": "SAD All SN1011, N = 27", "result": 0}, {"measurement": "Decreased neutrophil count", "setting": "SAD All SN1011, N = 27", "result": "4 (14.8)"}, {"measurement": "Dermatitis allergic", "setting": "SAD All SN1011, N = 27", "result": 0}, {"measurement": "Dyspepsia", "setting": "SAD All SN1011, N = 27", "result": 0}, {"measurement": "Increased ALT", "setting": "SAD All SN1011, N = 27", "result": "1 (3.7)"}, {"measurement": "Increased AST", "setting": "SAD All SN1011, N = 27", "result": 0}, {"measurement": "Increased blood bilirubin", "setting": "SAD All SN1011, N = 27", "result": 0}, {"measurement": "Increased blood cholesterol", "setting": "SAD All SN1011, N = 27", "result": "1 (3.7)"}, {"measurement": "Increased blood creatinine", "setting": "SAD All SN1011, N = 27", "result": 0}, {"measurement": "Increased blood triglycerides", "setting": "SAD All SN1011, N = 27", "result": "5 (18.5)"}, {"measurement": "Lethargy", "setting": "SAD All SN1011, N = 27", "result": 0}, {"measurement": "Mouth ulceration", "setting": "SAD All SN1011, N = 27", "result": 0}, {"measurement": "Oropharyngeal pain", "setting": "SAD All SN1011, N = 27", "result": 0}, {"measurement": "Sinus arrythmia", "setting": "SAD All SN1011, N = 27", "result": 0}, {"measurement": "Treatment discontinuation due to AEs", "setting": "SAD All SN1011, N = 27", "result": 0}, {"measurement": "Upper respiratory tract infection", "setting": "SAD All SN1011, N = 27", "result": 0}]}
